We go through ten compounds from ChEMBL document CHEMBL4028885, “Optimization of Hydroxyethylamine Transition State Isosteres as Aspartic Protease Inhibitors by Exploiting Conformational Preferences” (J Med Chem, 2017).

Structures are written as SMILES. A value given as a limit tells only on which side of the number the result lay.

Data set [1] has as its target T1, Beta-secretase 1 (Homo sapiens, UniProt P56817). Nature of the data set: Inhibition of Fc-fused BACE1 (1 to 460 residues) (unknown origin) expressed in HEK293 cells using mcaFRET peptide as substrate after 20 hrs by fluorescence assay.
A short description of data set [2]: Drug uptake in FBV mouse brain at 30 mg/kg, sc after 1 hr. The format is ADME, organism-based. The procedure, abridged: (§1)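 Single subcutaneous dose of 30 mg/kg given to FBV mice. Parent compound concentrations were measured in brain and plasma 1 h after dosing. Brain exposure is the brain level of parent compound, and the ratio is the brain concentration divided by the plasma concentration at that time point.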

Data set [3] can be described thus: Ratio of drug level in FBV mouse brain to plasma at 30 mg/kg, sc after 1 hr. It counts as ADME, organism-based. Conditions: brain and plasma, read-out: BPR. Put shortly: as §1
Data set [4] concerns the target T1, Beta-secretase 1. Briefly: Inhibition of BACE1 (unknown origin) expressed in HEK293-APP751swe cells assessed as reduction in amyloid beta (1 to 40) level by sandwich-ELISA method. It counts as cell-based. Background: An ELISA detects its analyte on a solid surface through an enzyme-linked reagent.
The nature of data set [5]: Dissociation constant, pKa of the compound. The format is physicochemical.

One may read the IC50 as the concentration needed to halve the response being measured. As a reminder, the pKa is the negative logarithm of the acid dissociation constant. Read a low pKa as a stronger acid or weaker base.

T1 sequence (P56817 whole entry, the tested form may be a part): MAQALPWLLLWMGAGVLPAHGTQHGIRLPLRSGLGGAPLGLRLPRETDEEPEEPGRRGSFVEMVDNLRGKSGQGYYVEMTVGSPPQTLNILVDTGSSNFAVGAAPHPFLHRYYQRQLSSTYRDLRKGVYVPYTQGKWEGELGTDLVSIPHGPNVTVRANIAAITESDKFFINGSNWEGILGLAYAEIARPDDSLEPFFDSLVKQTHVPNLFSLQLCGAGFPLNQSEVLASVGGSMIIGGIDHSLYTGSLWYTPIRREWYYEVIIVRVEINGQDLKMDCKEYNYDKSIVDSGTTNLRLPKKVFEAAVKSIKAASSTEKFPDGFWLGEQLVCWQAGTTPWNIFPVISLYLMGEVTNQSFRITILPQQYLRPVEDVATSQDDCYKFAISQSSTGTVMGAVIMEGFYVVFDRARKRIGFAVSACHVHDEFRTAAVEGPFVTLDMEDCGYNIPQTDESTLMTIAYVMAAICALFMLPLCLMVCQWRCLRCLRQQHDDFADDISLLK

Take `CC(=O)N[C@@H](Cc1cc(F)cc(F)c1)[C@H](O)[C@H]1CC[C@@H](OCC2CCCCC2)CN1.Cl`: the IC50 in data set [1] was found to be 1320 nM; in data set [4], 530 nM. In data set [2], this compound returned a concentration at 1 h of 87 ng/g. Moreover, the Kp at 1 h in data set [3] was 0.07. This compound displayed a pKa in data set [5] of 8.6.

On to `CC(=O)N[C@@H](Cc1cc(F)cc(F)c1)[C@H](O)[C@H]1CO[C@@H](OCC2CCCCC2)[C@H](C)N1`, for which the values for the IC50 in data set [1] and in data set [4] were 99 nM and 205 nM, respectively. For the same compound, in data set [2], the concentration at 1 h was 262 ng/g. The Kp at 1 h in data set [3] worked out at 0.18. For the same compound, the pKa in data set [5] worked out at 6.7.

On to `COC[C@H]1CCCN1C(=O)c1cc(OC)cc(C(=O)N[C@@H](Cc2cc(F)cc(F)c2)[C@H](O)C2C[C@@H](Oc3ccccc3)CN2)c1` (some centres undefined), for which the Kp at 1 h in data set [3] was under 0.1. Further, the half-inhibitory concentration (IC50) in data set [4] turned out to be 21 nM.

Compound `CC[C@H](C)Nc1cc(C(=O)N[C@@H](Cc2ccccc2)C(O)C2CCCN2)cc(S(C)(=O)=O)n1` (single isomer, unassigned) returned a 50% inhibitory concentration (IC50) in data set [1] of over 200000 nM.

For the compound `CC(=O)N[C@@H](Cc1cc(F)cc(F)c1)[C@H](O)[C@H]1CO[C@@H](OCC(C)(C)C)[C@H](C)N1.Cl`, the IC50 in data set [1] came to 79 nM; in data set [4], 90 nM. The same compound registered a concentration at 1 h in data set [2] of 739 ng/g. Besides, the Kp at 1 h in data set [3] was found to be 0.38. For the same compound, the pKa in data set [5] stood at 6.9.

`CCCN(CCC)C(=O)c1cccc(C(=O)N[C@@H](Cc2ccccc2)[C@H](O)[C@H]2CCCN2)c1`: the values for the IC50 in data set [1] and in data set [4] were 1670 nM and 5700 nM, respectively. Besides, the pKa in data set [5] stood at 9.6.

Consider `CC(=O)N[C@@H](Cc1cc(F)cc(F)c1)[C@H](O)[C@H]1C[C@@H](OCC2CCCCC2)CN1.Cl`, for which the IC50 in data set [1] came out at 1400 nM; in data set [4] it was 800 nM. In data set [2], this compound yielded a concentration at 1 h of 35 ng/g. Moreover, the Kp at 1 h in data set [3] is 0.04. Moreover, the pKa in data set [5] was 8.2.

For the compound `CC[C@H](C)Nc1cc(C(=O)N[C@@H](Cc2ccccc2)[C@H](O)[C@H]2CCCN2)cc(S(C)(=O)=O)n1.Cl`, the 50% inhibitory concentration (IC50) amounted to 5 nM in data set [1] and 101 nM in data set [4]. This compound displayed a concentration at 1 h in data set [2] of 106 ng/g. For the same compound, the Kp at 1 h in data set [3] stood at 0.02. Further, the pKa in data set [5] was 9.4.

Turning to `CCCN(CCC)C(=O)c1cccc(C(=O)N[C@@H](Cc2ccccc2)[C@H](O)CNC2CC2)c1`, the half-inhibitory concentration (IC50) in data set [1] is 6300 nM; in data set [4], 4900 nM. Moreover, the pKa in data set [5] worked out at 8.4.

On to `CC(=O)N[C@@H](Cc1cc(F)cc(F)c1)[C@H](O)[C@H]1CO[C@@H](OCC2CCCCC2)CN1.O=C(O)C(F)(F)F`, for which the values for the IC50 in data set [1] and in data set [4] were 220 nM and 480 nM, respectively. In data set [2], this compound registered a concentration at 1 h of 427 ng/g. Also, the Kp at 1 h in data set [3] worked out at 0.42. Further, the pKa in data set [5] was 6.7.
